pIC50: −log10 of the molar value. The source made the active and inactive calls.
Legend:
[1] = (§1) Inhibition of phosphotidylserine liposome-stimulated sheep brain Dynamin 1 GTPase activity using GTP as substrate by malachite green assay; format: tissue-based, Ovis aries
In short: (§2)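 Native dynamin I from sheep brain (membrane extraction, GST-Amph2-SH3-sepharose affinity), stimulated by sonicated phosphatidylserine liposomes; GTP hydrolysis read as orthophosphate by malachite green. DMSO at most 3.3% final. […] 300 μM is the top concentration tested.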

[2] = Inhibition of clathrin-mediated endocytosis in serum-starved human U2OS cells assessed as reduction in Tfn-A594 uptake pretreated for 30 mins followed by Tfn-A594 addition and measured after 8 mins; format: cell-based
In short: (§3)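 U2OS cells on fibronectin-coated plates, serum-starved 16 h, then compound (usually 6 concentrations, 1–300 μM) or vehicle for 30 min, then Tfn-A594 4 μg mL⁻¹ for 8 min at 37 °C. Surface Tfn acid-stripped (pH 2.8), PFA-fixed, DAPI-stained; automated imaging of integrated Tfn intensity per cell, as % of vehicle. DMSO at most 1%.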

Rattus norvegicus [3] = organism: Rattus norvegicus; assay: Inhibition of synaptic vesicle endocytosis in Sprague-Dawley rat cerebrum synaptosomes assessed as reduction in depolarisation-stimulated FM4-64 uptake preincubated for 30 mins followed by FM4-64 addition for 2 mins and further depolarised for 2 mins by fluorescent imaging analysis; format: functional, Synaptosome; settings: for inhibition: Synaptosome, time 34.0 min
In short: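 Purified rat cerebrum synaptosomes (male, 6–8 weeks) attached to plates at 30 °C in Krebs buffer with 0.1 mM CaCl₂, pH 7.4. Compound or DMSO (1%) for 30 min, then 1 μM FM 4-64 for 2 min, then 80 mM KCl depolarisation for 2 min. Imaged ex 476–524/em 608–742 nm; intensity normalised to control uptake (1.0).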

Mus musculus [4] = assay: Antiseizure activity against electrically stimulated seizure in C57BL/6 mouse model assessed as increase in seizures threshold at 10 mg/kg, ip pretreated for 30 mins followed by electrical stimulation at 6 Hz; format: functional, organism-based
In short: (§4)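 Mouse 6 Hz corneal stimulation (0.2 ms rectangular pulse, 3 s, varying current). Given ip 30 min before stimulation; DMA 20%/Tween-80 5%/PEG300 75% vehicle for test doses (10, 30, 60 mg kg⁻¹), 0.9% saline for valproate (400 mg kg⁻¹). Seizure scored as stunned/fixed posture, rearing, forelimb clonus or twitching. EC50 current by up-and-down method, 2 mA steps; each mouse used once; Mann–Whitney U vs vehicle.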

Ovis aries [5] = organism: Ovis aries; assay: Competitive inhibition of phosphotidylserine liposome-stimulated sheep brain Dynamin 1 GTPase activity using varying concentrations of Mg2+.GTP as substrate at 3 to 7 uM by Lineweaver-Burk plot analysis; format: tissue-based; settings: dose 3-7 µM
Mus musculus [6] = assay: Antiseizure activity against electrically stimulated seizure in C57BL/6 mouse model assessed as increase in seizures threshold at 30 to 60 mg/kg, ip pretreated for 30 mins followed by electrical stimulation at 6 Hz; format: functional, organism-based; settings: dose 30-60 mg/kg; in short: as §4
Rattus norvegicus [7] = organism: Rattus norvegicus; assay: Inhibition of exocytosis in Sprague-Dawley rat brain synaptosome assessed as effect on Ca2+ dependent glutamate release at 80 uM preincubated for 1 mins in presence of NADP followed by glutamate dehydrogenase addition and further stimulated with 4-aminopyridine for 4 mins by spectrofluorimeter; format: functional; settings: time 5.0 min
In short: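 Synaptosomes (0.6 mg in 2 ml) in Krebs-like buffer, pH 7.4, 37 °C, containing 1.2 mM CaCl₂ or calcium-free with 1 mM EGTA. Started with 1 mM NADP; glutamate dehydrogenase 50 U added after 1 min; 4-aminopyridine stimulation after 4 min. Released glutamate followed as NADPH fluorescence (ex 340/em 460 nm).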

Ovis aries [8] = organism: Ovis aries; assay: Inhibition of phosphotidylserine liposome-stimulated sheep brain Dynamin 1 GTPase activity using GTP as substrate at 300 uM by malachite green assay relative to control; format: tissue-based; in short: as §2
Ovis aries [9] = organism: Ovis aries; assay: as §1; format: tissue-based; in short: as §2
Mus musculus [10] = assay: Antiseizure activity against electrically stimulated seizure in C57BL/6 mouse model assessed as increase in current required to provoke seizures at 400 mg/kg, ip pretreated for 30 mins followed by electrical stimulation at 6 Hz; format: functional, organism-based; in short: as §4
[11] = Inhibition of clathrin-mediated endocytosis in human U2OS cells assessed as reduction in Tfn-A594 uptake pretreated for 30 mins; format: cell-based; in short: as §3

For `CN(C)c1cccc2c(S(=O)(=O)NCCCCCN)cccc12`, the pIC50 [1] was 4.35, the pIC50 [2] was 3.69 and the pIC50 (Rattus norvegicus [3]) was < 3.52.

With `O=S(=O)(NCCCNC/C=C/c1ccc(Br)cc1)c1cccc2ccccc12` the Activity (Mus musculus [4]) was “inactive”, the inhibition (Ovis aries [5]) was “Active” and the pIC50 [1] was 5.46. For the same compound, the pIC50 [2] was 4.56, the Activity (Mus musculus [6]) was “Active” and the inhibition (Rattus norvegicus [7]) was “inactive”. It also gave a pIC50 (Rattus norvegicus [3]) of 4.91.

With `O=S(=O)(NCCNC/C=C/c1ccc(F)cc1)c1cccc2cnccc12` the pIC50 [1] was 4.69.

In the case of `O=S(=O)(NCCCCCCNC/C=C/c1ccc(Br)cc1)c1cccc2cnccc12`, the inhibition (Ovis aries [5]) was “Active”, the pIC50 [1] was 5.43 and the pIC50 [2] was 4.80. For the same compound, the pIC50 (Rattus norvegicus [3]) was 3.58.

Work on `O=S(=O)(NCCNC/C=C/c1ccc(Cl)cc1)c1cccc2cnccc12` yielded a pIC50 [1] of 5.04.

For `O=S(=O)(NCCCCNC/C=C/c1ccc(Br)cc1)c1cccc2cnccc12`, the pIC50 [1] was 5.09.

In the case of `CN(C/C=C/c1ccc(Br)cc1)CCN(C)S(=O)(=O)c1cccc2ccccc12`, the pIC50 [1] was 5.06.

With `O=S(=O)(NCCNC/C=C/c1ccc(Br)cc1)c1cccc2cccnc12` the pIC50 [1] was 5.02.

With `O=S(=O)(NCCNC/C=C/c1ccc(Br)cc1)c1cccc2cnccc12` the pIC50 [1] was 5.15.

For `O=S(=O)(NCCNC/C=C/c1ccc(C(F)(F)F)cc1)c1cccc2cnccc12`, the pIC50 [1] was 4.91.

In the case of `O=S(=O)(NCCNCCCc1ccccc1)c1cccc2cnccc12`, the pIC50 [1] was 4.52.

`O=S(=O)(NCCNCCc1ccccc1)c1cccc2cnccc12` gave a pIC50 [1] of 4.01.

Compound `O=S(=O)(NCCNC/C=C/c1ccccc1)c1cccc2cnccc12` has a pIC50 [1] of 4.42.

With `O=C(/C=C/c1ccc(Br)cc1)NCCNS(=O)(=O)c1cccc2cnccc12` the inhibition (Ovis aries [8]) was < 50% and the pIC50 [1] was < 3.52.

In the case of `CC(C)(C)c1ccc(/C=C/CNCCNS(=O)(=O)c2cccc3cnccc23)cc1`, the pIC50 [1] was 5.18.

With `O=S(=O)(NCCNC/C=C/c1ccc(Br)cc1)c1cccc2ccccc12` the pIC50 [1] was 5.36, the pIC50 [2] was 4.91 and the inhibition (Rattus norvegicus [3]) was “inactive”.

For `O=S(=O)(NCCNC/C=C/c1ccc(Br)cc1)c1ccc2ccccc2c1`, the pIC50 [1] was 5.44, the pIC50 [2] was 5.03 and the inhibition (Rattus norvegicus [3]) was “inactive”.

In the case of `CN(C)c1ccc(/C=C/CNCCNS(=O)(=O)c2cccc3cnccc23)cc1`, the pIC50 [1] was 4.70.

In the case of `O=S(=O)(NCCCCCCNC/C=C/c1ccc(Br)cc1)c1cccc2ccccc12`, the pIC50 [1] was 5.28, the pIC50 [2] was 4.57 and the inhibition (Rattus norvegicus [3]) was “inactive”.

`O=S(=O)(c1cccc2cnccc12)N1CCN(C/C=C/c2ccc(Br)cc2)CC1` showed a pIC50 [1] of 4.24.

With `CN(C/C=C/c1ccc(Br)cc1)CCNS(=O)(=O)c1cccc2ccccc12` the pIC50 [1] was 4.98.

In the case of `O=S(=O)(NCCCCNC/C=C/c1ccc(Br)cc1)c1cccc2ccccc12`, the pIC50 [1] was 5.52, the pIC50 [2] was 4.95 and the inhibition (Rattus norvegicus [3]) was “inactive”.

For `NCCNS(=O)(=O)c1cccc2cnccc12`, the inhibition (Ovis aries [9]) was “inactive”.

For `Cc1ccc(/C=C/CNCCNS(=O)(=O)c2cccc3cnccc23)cc1`, the pIC50 [1] was 4.65.

`O=S(=O)(NCCCNC/C=C/c1ccc(Br)cc1)c1cccc2cnccc12` showed a pIC50 [1] of 5.15.

For `CCCC(CCC)C(=O)O`, the Activity (Mus musculus [10]) was “Active”.

For `O=C(N/N=C/c1cc(O)c(O)cc1O)c1cc2ccccc2cc1O`, the pIC50 [11] was 5.24.

In the case of `CN(C)c1cccc2c(S(=O)(=O)NCCNC/C=C/c3ccc(Br)cc3)cccc12`, the pIC50 [1] was 5.41, the pIC50 [2] was 4.54 and the pIC50 (Rattus norvegicus [3]) was 3.90.

From ChEMBL document CHEMBL5329162, “The sulfonadyns: a class of aryl sulfonamides inhibiting dynamin I GTPase and clathrin mediated endocytosis are anti-seizure in animal models” (RSC Med Chem, 2023)
